Experimental data as given in ChEMBL document CHEMBL1155155, “Single-dose pharmacokinetics of intravenous itraconazole and hydroxypropyl-beta-cyclodextrin in infants, children, and adolescents” (Antimicrob Agents Chemother, 2007).

Key:
[1] = tested on: Homo sapiens; assay: AUC (0 to 24 hrs) in children of >2-6 yrs age at risk for fungal infection assessed as hydroxyitraconazole level at 2.5 mg/kg, iv in 0.1 g/kg hydroxypropyl-beta-cyclodextrin administered as single dose; assay type: ADME, organism-based, Plasma; design: time < 24 hr, dose 2.5 mg/kg, route intravenous; conditions: in vivo
In short: (§1)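 Single 1-h constant-rate IV infusion. Venous plasma sampled predose and to 120 h (>2 y) or 96 h (<2 y), then stored at –20°C. Hydroxyitraconazole was measured by borate/isoamylalcohol-heptane extraction, HCl back-extraction, C18 HPLC and UV 263 nm, with a linear range of 5–5,000 ng/ml. Noncompartmental analysis: Cmax and tmax by inspection, AUC0-24 by trapezoidal rule.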

[2] = tested on: Homo sapiens; assay: AUC (0 to 24 hrs) in children of >6-12 yrs age at risk for fungal infection assessed as hydroxyitraconazole level at 2.5 mg/kg, iv in 0.1 g/kg hydroxypropyl-beta-cyclodextrin administered as single dose; assay type: ADME, organism-based, Plasma; design: time < 24 hr, dose 2.5 mg/kg, route intravenous; conditions: in vivo; in short: as §1
[3] = tested on: Homo sapiens; assay: AUC (0 to 24 hrs) in children of >2-6 yrs age at risk for fungal infection at 2.5 mg/kg, iv in 0.1 g/kg hydroxypropyl-beta-cyclodextrin administered as single dose; assay type: ADME, organism-based, Plasma; design: time < 24 hr, dose 2.5 mg/kg, route intravenous; conditions: in vivo
In short: (§2)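 Single 1-h IV infusion. Plasma sampled from the contralateral limb predose and at 1–120 h (>2 y) or 1–96 h (<2 y). Itraconazole was extracted with internal standard and quantified by C18 HPLC with UV 263 nm detection, linear range 2–2,000 ng/ml. Noncompartmental analysis: Cmax by inspection, AUC0-24 by trapezoidal rule, AUC extrapolated via λz, CL and Vz from AUC0-∞.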

[4] = tested on: Homo sapiens; assay: Tmax in human at risk for fungal infection assessed as hydroxyitraconazole level at 2.5 mg/kg, iv in 0.1 g/kg hydroxypropyl-beta-cyclodextrin administered as single dose; assay type: ADME, organism-based; design: dose 2.5 mg/kg, route intravenous; conditions: in vivo; in short: as §1
[5] = tested on: Homo sapiens; assay: Cmax in infants of 0.6-2 yrs age at risk for fungal infection assessed as hydroxyitraconazole level at 2.5 mg/kg, iv in 0.1 g/kg hydroxypropyl-beta-cyclodextrin administered as single dose; assay type: ADME, organism-based; design: dose 2.5 mg/kg, route intravenous; conditions: in vivo
In short: (§3)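 Single constant-rate IV infusion over 1 h. Heparinised venous plasma was drawn predose and at 1–120 h (>2 yr) or 1–96 h (<2 yr, randomised to the itraconazole/metabolite arm), then stored at –20°C. Analysis used borate-buffered liquid-liquid extraction with internal standard, C18 HPLC and UV detection at 263 nm, linear 5–5,000 ng/ml. Individual Cmax was read by visual inspection, noncompartmental.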

[6] = Cmax in children of >6-12 yrs age at risk for fungal infection at 2.5 mg/kg, iv in 0.1 g/kg hydroxypropyl-beta-cyclodextrin administered as single dose; assay type: ADME, organism-based; design: dose 2.5 mg/kg, route intravenous; conditions: human, in vivo; in short: as §2
[7] = tested on: Homo sapiens; assay: Tmax in children of >6-12 yrs age at risk for fungal infection assessed as hydroxyitraconazole level at 2.5 mg/kg, iv in 0.1 g/kg hydroxypropyl-beta-cyclodextrin administered as single dose; assay type: ADME, organism-based; design: dose 2.5 mg/kg, route intravenous; conditions: in vivo; in short: as §1
[8] = Half life in children of >2-6 yrs age at risk for fungal infection at 2.5 mg/kg, iv in 0.1 g/kg hydroxypropyl-beta-cyclodextrin administered as single dose; assay type: ADME, organism-based; design: dose 2.5 mg/kg, route intravenous; conditions: human, in vivo; in short: as §2
[9] = Cmax in infants of 0.6-2 yrs age at risk for fungal infection at 2.5 mg/kg, iv in 0.1 g/kg hydroxypropyl-beta-cyclodextrin administered as single dose; assay type: ADME, organism-based; design: dose 2.5 mg/kg, route intravenous; conditions: human, in vivo; in short: as §2
[10] = tested on: Homo sapiens; assay: Half life in infants of 0.6-2 yrs age at risk for fungal infection assessed as hydroxyitraconazole level at 2.5 mg/kg, iv in 0.1 g/kg hydroxypropyl-beta-cyclodextrin administered as single dose; assay type: ADME, organism-based; design: dose 2.5 mg/kg, route intravenous; conditions: in vivo; in short: as §1
[11] = Apparent volume of distribution in human at risk for fungal infection at 2.5 mg/kg, iv in 0.1 g/kg hydroxypropyl-beta-cyclodextrin administered as single dose; assay type: ADME, organism-based; design: dose 2.5 mg/kg, route intravenous; conditions: in vivo; in short: as §2
[12] = Half life in human at risk for fungal infection at 2.5 mg/kg, iv in 0.1 g/kg hydroxypropyl-beta-cyclodextrin administered as single dose; assay type: ADME, organism-based; design: dose 2.5 mg/kg, route intravenous; conditions: in vivo; in short: as §2
[13] = tested on: Homo sapiens; assay: Cmax in children of >6-12 yrs age at risk for fungal infection assessed as hydroxyitraconazole level at 2.5 mg/kg, iv in 0.1 g/kg hydroxypropyl-beta-cyclodextrin administered as single dose; assay type: ADME, organism-based; design: dose 2.5 mg/kg, route intravenous; conditions: in vivo; in short: as §3
[14] = tested on: Homo sapiens; assay: Half life in human at risk for fungal infection assessed as hydroxyitraconazole level at 2.5 mg/kg, iv in 0.1 g/kg hydroxypropyl-beta-cyclodextrin administered as single dose; assay type: ADME, organism-based; design: dose 2.5 mg/kg, route intravenous; conditions: in vivo; in short: as §1
[15] = Apparent volume of distribution in infants of 0.6-2 yrs age at risk for fungal infection at 2.5 mg/kg, iv in 0.1 g/kg hydroxypropyl-beta-cyclodextrin administered as single dose; assay type: ADME, organism-based; design: dose 2.5 mg/kg, route intravenous; conditions: human, in vivo; in short: as §2
[16] = Half life in children of >6-12 yrs age at risk for fungal infection at 2.5 mg/kg, iv in 0.1 g/kg hydroxypropyl-beta-cyclodextrin administered as single dose; assay type: ADME, organism-based; design: dose 2.5 mg/kg, route intravenous; conditions: human, in vivo; in short: as §2
[17] = AUC (0 to 24 hrs) in children of >6-12 yrs age at risk for fungal infection at 2.5 mg/kg, iv in 0.1 g/kg hydroxypropyl-beta-cyclodextrin administered as single dose; assay type: ADME, organism-based; design: time < 24 hr, dose 2.5 mg/kg, route intravenous; conditions: human, plasma; in short: as §2
[18] = Clearance in adolescents of >12-16 yrs age at risk for fungal infection at 2.5 mg/kg, iv in 0.1 g/kg hydroxypropyl-beta-cyclodextrin administered as single dose; assay type: ADME, organism-based; design: dose 2.5 mg/kg, route intravenous; conditions: human, in vivo; in short: as §2
[19] = tested on: Homo sapiens; assay: Half life in children of >6-12 yrs age at risk for fungal infection assessed as hydroxyitraconazole level at 2.5 mg/kg, iv in 0.1 g/kg hydroxypropyl-beta-cyclodextrin administered as single dose; assay type: ADME, organism-based; design: dose 2.5 mg/kg, route intravenous; conditions: in vivo; in short: as §1
[20] = Apparent volume of distribution in children of >2-6 yrs age at risk for fungal infection at 2.5 mg/kg, iv in 0.1 g/kg hydroxypropyl-beta-cyclodextrin administered as single dose; assay type: ADME, organism-based; design: dose 2.5 mg/kg, route intravenous; conditions: human, in vivo; in short: as §2
[21] = Cmax in adolescents of >12-16 yrs age at risk for fungal infection at 2.5 mg/kg, iv in 0.1 g/kg hydroxypropyl-beta-cyclodextrin administered as single dose; assay type: ADME, organism-based; design: dose 2.5 mg/kg, route intravenous; conditions: human, in vivo; in short: as §2
[22] = Cmax in children of >2-6 yrs age at risk for fungal infection at 2.5 mg/kg, iv in 0.1 g/kg hydroxypropyl-beta-cyclodextrin administered as single dose; assay type: ADME, organism-based; design: dose 2.5 mg/kg, route intravenous; conditions: human, in vivo; in short: as §2

`CCC(C)n1ncn(-c2ccc(N3CCN(c4ccc(OCC5COC(Cn6cncn6)(c6ccc(Cl)cc6Cl)O5)cc4)CC3)cc2)c1=O` (configuration not stated) [ITRACONAZOLE] gave an AUC [1] of 4249 ng·h/mL, an AUC [2] of 4166 ng·h/mL and an AUC [3] of 9510 ng·h/mL. The Tmax [4] was 2.2 h, the Cmax [5] was 265 ng/mL and the Cmax [6] was 785 ng/mL. The Tmax [7] was 1.7 h, the half-life [8] was 14 h and the Cmax [9] was 827 ng/mL. It also gave a t1/2 [10] of 16.6 h, a Vd [11] of 18.5 L/kg and a half-life [12] of 20.2 h. It also gave a Cmax [13] of 277 ng/mL, a t1/2 [14] of 13.3 h and a Vd [15] of 23.6 L/kg. For the same compound, the half-life [16] was 17.2 h, the AUC(0-t) at 24 h [17] was 3760 ng·h/mL and the clearance [18] was 12.9 mL/min/kg. It also gave a t1/2 [19] of 14.3 h, a Vd [20] of 8.3 L/kg and a Cmax [21] of 806 ng/mL. The Cmax [22] was 1550 ng/mL.
